Screening results deposited in PubChem by Broad Institute.
The entries come from a sample that favours hits as a whole.
IDH1 R132H inh – inhibitors of IDH1 R132H reductase, primary screen, biochemical, plate reader, single point; Isocitrate dehydrogenase [NADP] cytoplasmic (Homo sapiens), O75874; diaphorase/resazurin fluorescence, 60 min; 0.18% of 70,000 active; inhibition, % at 10 µM; in the data active = inhibition above about 34%; inconclusive = no clear call, values can overlap the other calls; inactive = below about 11%;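 note: 0% = DMSO and 100% = no enzyme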
Target sequence (O75874 whole entry R132H): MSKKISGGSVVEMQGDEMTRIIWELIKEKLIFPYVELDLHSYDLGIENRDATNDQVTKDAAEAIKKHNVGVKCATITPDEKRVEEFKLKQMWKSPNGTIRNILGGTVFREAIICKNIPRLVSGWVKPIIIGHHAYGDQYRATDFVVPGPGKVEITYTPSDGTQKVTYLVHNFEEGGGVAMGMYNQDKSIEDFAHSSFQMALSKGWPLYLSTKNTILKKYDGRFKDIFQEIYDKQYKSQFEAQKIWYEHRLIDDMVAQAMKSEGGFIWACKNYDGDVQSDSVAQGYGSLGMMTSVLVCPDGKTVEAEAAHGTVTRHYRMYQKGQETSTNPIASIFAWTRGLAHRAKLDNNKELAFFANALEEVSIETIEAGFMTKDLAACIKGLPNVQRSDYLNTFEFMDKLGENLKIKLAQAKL
KDM4C inh – inhibitors of GASC-1 (KDM4C) histone demethylase, primary screen, biochemical, single concentration HTS. Lysine-specific demethylase 4C (Homo sapiens), Q9H3R0. inhibition, % at 12.5 µM. AID 720574, 2013. 0.15% of 96,000 active. GST-KDM4C 2-372, H3K9me3 peptide, LANCE TR-FRET;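 active = mean replicate inhibition above about 25%, with at least 55% of replicates also reaching it, limit read from the data, passing the limit was not always enough; inconclusive = only one of those two conditions met; inactive = neither condition met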
Target sequence (Q9H3R0 2-372 limits assumed): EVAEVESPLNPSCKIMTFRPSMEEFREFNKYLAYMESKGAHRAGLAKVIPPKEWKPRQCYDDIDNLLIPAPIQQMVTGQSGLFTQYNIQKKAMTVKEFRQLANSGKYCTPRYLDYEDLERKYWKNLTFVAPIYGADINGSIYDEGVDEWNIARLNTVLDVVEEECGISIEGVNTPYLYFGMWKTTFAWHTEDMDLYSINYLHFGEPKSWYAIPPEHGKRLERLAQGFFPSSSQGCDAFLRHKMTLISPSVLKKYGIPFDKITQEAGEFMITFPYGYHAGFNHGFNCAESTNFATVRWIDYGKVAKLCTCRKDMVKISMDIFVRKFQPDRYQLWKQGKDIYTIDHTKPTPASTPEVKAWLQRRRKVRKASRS
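System: N-terminal GST-fused human GASC-1 (KDM4C) fragment, residues 2-372; amount: enzyme final amount 10 nM; incubation: reaction 30 min RT, detection step 1 h RT; medium: HEPES buffer, pH 7.5, plus ascorbate; technique: LANCE TR-FRET, Eu antibody, ULight-streptavidin, EDTA, ex 340 nm, em 618/671 nm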
T cruzi growth-1 – T. cruzi intracellular proliferation inhibitors, primary screen, cell-based, beta-gal Tulahuen parasites, NIH3T3 host, luminescence; T. cruzi beta-gal in NIH3T3, GalScreen luminescence, 90 h; inhibition, % at 8.34 µM; 5.9% of 77,000 active;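 active = mean inhibition above about 93%, with at least 55% of replicates each passing it, limit read from the data, passing the limit was not always enough; inconclusive = only one of those two conditions holds; inactive = neither condition holds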
T cruzi growth-2 – T. cruzi intracellular proliferation inhibitors, confirmation, cell-based, NIH3T3 host, beta-gal parasite, luminescence, cherry-pick | shares compounds with T cruzi growth-1 | T. cruzi beta-gal in NIH3T3, GalScreen luminescence, 90 h | inhibition, % at 8.35 µM | 72% of 5,600 active | AID 651739, 2012;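 active = mean replicate inhibition above about 95% and at least 55% of replicates individually reaching it, limit read from the data; inconclusive = only one of the two criteria is met; inactive = neither criterion is met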
T cruzi growth-3 – inhibitors of intracellular T. cruzi replication, confirmation, NIH3T3 host cells, beta-gal parasites, cherry-pick, set 2; AID 651740, 2012; shares compounds with T cruzi growth-1; inhibition, % at 2.09 µM; T. cruzi beta-gal in NIH3T3, GalScreen luminescence, 90 h; 21% of 5,600 active;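 active = mean inhibition above about 95%, with at least 55% of replicates also reaching it, limit read from the data; inconclusive = meets just one of the two conditions; inactive = meets neither condition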;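 note: plate controls were neutral control median for no effect and positive control median for full effect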
3T3 cytotox – cytotoxicity in mouse NIH/3T3 fibroblasts, confirmation, cytotoxicity control for T. cruzi proliferation inhibitor project, cell-based, cherry-pick, single point | 14% of 5,600 active | shares compounds with T cruzi growth-1 | cytotoxicity (signal decrease), % at 8.35 µM | NIH/3T3 viability, CellTiter-Glo ATP luminescence, 90 h;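 active = mean signal decrease across replicates above about 35% based on untreated-well scatter, with enough replicates individually passing, limit read from the data; inconclusive = no rule stated though some were filed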;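 note: 0% = median of neutral control wells and 100% = median of positive control wells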
NIH3T3 tox 2 – NIH/3T3 fibroblast cytotoxicity, confirmation, cytotoxicity control, cell-based, cherry-pick, single point, set 2; shares compounds with T cruzi growth-1; NIH/3T3 viability, CellTiter-Glo ATP luminescence, 90 h; inhibition, % at 24.9 µM; 56% of 5,600 active; AID 651744, 2012;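 active = mean loss of cell viability signal at or above a set limit, and enough replicates individually reaching it; inconclusive = meets only the mean limit or only the replicate share; inactive = meets neither condition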;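 note: 0% = median of neutral control wells and 100% = median of positive control wells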
* hit, by the source's call; ? = inconclusive; / = no result given.

SMILES | IDH1 R132H inh | KDM4C inh | T cruzi growth-1 | T cruzi growth-2 | T cruzi growth-3 | 3T3 cytotox | NIH3T3 tox 2
COC(=O)C1=CO[C@@H](O[C@@H]2O[C@H](CO)[C@@H](O)[C@H](O)[C@H]2O)[C@H]2[C@]1(O)[C@H](O)C[C@]2(C)O | 0.2 | / | / | / | / | / | /
CCC(=O)N(C)C[C@H]1Oc2cc(C#CCC3CCCC3)ccc2S(=O)(=O)N([C@H](C)CO)C[C@H]1C | -0.3 | -0.2 | 115.6* | 97.5* | 55.0 | 44.1* | 103.1*
C[C@@H]1CN([C@H](C)CO)C(=O)c2cc(C#CC3CC3)cnc2O[C@@H]1CN(C)C(=O)Nc1ccccc1 | -4.6 | 0.5 | 107.2* | 52.7 | 45.9 | -5.4 | 19.6
COC(=O)c1cc(O)cc(O)c1C(=O)c1c(O)c(Cl)c(C)c(Cl)c1OC | 3.4 | / | / | / | / | / | /
CN1C(=O)c2cc(NC(=O)Cc3cccs3)ccc2OC[C@H]2O[C@@H](CC(=O)N[C@H]3CCN(Cc4ccccc4)C3)CC[C@@H]21 | / | 1.5 | 52.0 | / | / | / | /
COCC#Cc1ccc2c(c1)O[C@@H](CN(C)C(=O)c1ccccc1F)[C@@H](C)CN([C@@H](C)CO)S2(=O)=O | 0.4 | -0.8 | 71.3 | / | / | / | /
CC(NS(=O)(=O)c1ccc(Cl)cc1)C(=O)Nc1cccc(Br)c1 (stereo not given) | -0.6 | / | / | / | / | / | /
C[C@H](CO)N1C[C@H](C)[C@H](CN(C)S(=O)(=O)c2ccc(C(F)(F)F)cc2)OCc2ccccc2-c2ccccc2C1=O | -5.4 | -1.4 | 92.6 | / | / | / | /
O=S(=O)(Cc1ccccc1)N1CCCCN2[C@H](CO)[C@@H](c3ccc(-c4cncnc4)cc3)[C@@H]2C1 | / | -1.0 | 64.9 | / | / | / | /
CN1c2ccc(-c3ccc(F)cc3)cc2[C@@H]2[C@@H](CCN2C(=O)Cc2cccnc2)[C@@H]1CO | / | -0.1 | ? | 106.4* | 62.3 | -13.4 | -6.3
COc1ccc(-c2ccc([C@H]3[C@@H](C#N)N(C(=O)NC4CCCCC4)[C@H]3CO)cc2)cc1 | / | -2.8 | 101.9* | 96.6* | 35.2 | 33.5 | 35.2*
CC(C)CC#Cc1ccc2c(c1)O[C@H](CN(C)CC1CCOCC1)[C@@H](C)CN([C@H](C)CO)S2(=O)=O | -2.9 | 0.2 | 119.8 | / | / | / | /
Cc1cc(Cl)c(S(=O)(=O)N2CCc3ccccc32)cc1OCC(N)=O | -2.1 | / | / | / | / | / | /
Cc1ccc(S(=O)(=O)NCC(=O)Nc2ccc(C(N)=O)cc2)cc1 | 0.4 | / | / | / | / | / | /
C[C@@H]1CN([C@H](C)CO)C(=O)c2cc(NC(=O)Cc3ccccc3)ccc2O[C@@H](C)CCCCO[C@H]1CN(C)C(=O)Nc1cccc2ccccc12 | 0.2 | -0.2 | 73.2 | / | / | / | /
COc1ccccc1-c1cnc2c(c1)C(=O)N([C@H](C)CO)C[C@H](C)[C@@H](CN(C)Cc1cccc(F)c1)O2 | -0.6 | 0.4 | ? | 102.1* | 63.1 | -2.8 | 41.9*
COc1ccc(NC(=O)CN2C(=O)COc3ccc(Cl)cc32)cc1 | -0.6 | / | / | / | / | / | /
Cn1c(SCC(=O)c2cccc([N+](=O)[O-])c2)nnc1-c1cc2ccccc2o1 | 0.4 | / | / | / | / | / | /
COC(=O)C(O)(c1ccc(NC(=S)NC(=O)c2ccc(Cl)cc2Cl)c(OC)c1)C(F)(F)F (stereo not given) | -0.2 | / | / | / | / | / | /
C[C@H](CO)N1C[C@H](C)[C@@H](CN(C)C)Oc2cc(C#Cc3cccc(F)c3)ccc2S1(=O)=O | -0.7 | 0.8 | 73.1 | / | / | / | /
CC(C)CC#Cc1ccc2c(c1)O[C@@H](CN(C)Cc1cccnc1)[C@H](C)CN([C@@H](C)CO)S2(=O)=O | 18.8 | 0.1 | 93.9 | / | / | / | /
Cn1cc(C(c2ccc([N+](=O)[O-])o2)c2cn(C)c3ccccc23)c2ccccc21 | -0.4 | / | / | / | / | / | /
CCN(CC)CCNc1ncnc2sc3c(c12)CC(C)(C)OC3 | -0.3 | / | / | / | / | / | /
CC(C)NC(=O)N1CCCCN2[C@H](CO)[C@H](c3ccc(C#Cc4ccccc4F)cc3)[C@H]2C1 | / | -1.8 | 109.4* | 104.0* | 107.1* | 31.1 | 103.2*
C[C@H](CO)N1C[C@H](C)[C@@H](CN(C)Cc2ccc(Oc3ccccc3)cc2)Oc2c(NC(=O)Nc3ccc4c(c3)OCO4)cccc2C1=O | / | 2.2 | ? | 109.4* | 71.3 | -2.2 | -21.7
SMILES | IDH1 R132H inh | KDM4C inh | T cruzi growth-1 | T cruzi growth-2 | T cruzi growth-3 | 3T3 cytotox | NIH3T3 tox 2
C[C@H]1CN([C@@H](C)CO)S(=O)(=O)c2ccc(C#Cc3ccccc3F)cc2O[C@@H]1CN(C)C(=O)Cc1cccnc1 | 0.1 | -2.7 | 81.0 | / | / | / | /
CC(O)CNS(=O)(=O)c1cccc([N+](=O)[O-])c1 (stereo not given) | 0.6 | / | / | / | / | / | /
CCCC(=O)N1CC2(CCN(C(=O)C3CCC3)CC2)c2c(n(C)c3cc(OC)ccc23)[C@@H]1CO | / | 1.3 | / | / | / | / | /
CC(=O)Nc1ccc(NC(=O)COc2ccccc2C(=O)Nc2cccc(C)c2C)cc1 | 2.8 | / | / | / | / | / | /
O=C(c1cccc(F)c1)N1CC[C@H]2[C@H](CO)Nc3ccc(C#Cc4ccccc4)cc3[C@H]21 | / | 0.3 | / | / | / | / | /
C[C@H](CO)N1C[C@H](C)[C@H](CN(C)S(=O)(=O)c2ccccc2F)Oc2cc(-c3ccccc3)ccc2S1(=O)=O | -0.7 | 1.3 | 120.2* | 100.4* | 89.9 | ? | 45.1*
COc1ccc(CN(C)C[C@@H]2Oc3ccc(NC(=O)Nc4cccc5ccccc45)cc3C(=O)N([C@@H](C)CO)C[C@H]2C)cc1 | -5.8 | -1.9 | 52.0 | / | / | / | /
C[C@@H]1CN([C@H](C)CO)C(=O)c2cc(NC(=O)Nc3cccc4ccccc34)ccc2O[C@@H]1CN(C)Cc1ccc(C(F)(F)F)cc1 | 1.5 | -0.2 | 92.0* | 96.8* | 88.2 | 47.4* | 38.2*
N#Cc1cccc(-c2ccc([C@H]3[C@@H](CO)N4CCCCN(C(=O)Nc5ccc(F)cc5)C[C@@H]34)cc2)c1 | / | -0.1 | 122.8* | 109.4* | 78.6 | 2.5 | 8.4
CC(C)CC#Cc1ccc2c(c1)O[C@H](CN(C)Cc1cccnc1)[C@@H](C)CN([C@@H](C)CO)S2(=O)=O | 21.6 | 1.1 | 99.8* | 93.1 | 101.9* | 12.9 | 104.3*
CC(C)CC#Cc1ccc2c(c1)O[C@@H](CN(C)C(=O)c1ccccc1F)[C@@H](C)CN([C@@H](C)CO)S2(=O)=O | -7.0 | -1.7 | ? | 95.7* | 94.9 | 17.9 | 106.3*
